SMILES strings stand for the structures. Where a SMILES comes first, the peptide text is derived from it. Bounds are passed on as bounds.

The record followed here is ChEMBL document CHEMBL3875202, “Design and optimization of aspartate N-acetyltransferase inhibitors for the potential treatment of Canavan disease” (Bioorg Med Chem, 2017).

The experiment can be described thus: Inhibition of recombinant human His-tagged maltose binding protein fused ANAT expressed in Escherichia coli NiCo21(DE3) using L-aspartate as substrate after 15 mins in presence of acetyl-CoA by DTNB based spectrophotometric method. Put shortly: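 MBP-ANAT-His fusion purified on Ni Sepharose then amylose column. Assay: 20 mM HEPES pH 7.4, 150 mM NaCl, 5% glycerol, 40 µM DTNB, 40 µM acetyl-CoA, 2 mM L-aspartate, 25 µg enzyme, 200 µl total. Read at 412 nm for at least 15 min. Ki from twofold inhibitor dilutions; no-inhibitor and no-aspartate/no-inhibitor controls; pH of top-dose wells checked.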
Turning to `O=C(O)C[C@H](NC(=O)OCc1ccccc1)C(=O)O`, the Ki turned out to be 17 µM.

On to `O=C(O)CC[C@H](NC(=O)c1ccccc1)C(=O)O`, for which the Ki was 130 µM.

For `O=C(O)CC[C@H](NC(=O)OCc1ccccc1)C(=O)O`, the Ki was found to be 12 µM.

Take `O=C(O)CCNCc1ccc(C(=O)O)c(C(=O)O)c1`: the Ki is 1710 µM.

Regarding `C=CCN(CC(=O)O)Cc1ccc(C(=O)O)c(C(=O)O)c1`, the Ki was 719 µM.

Consider `O=C(O)CN(Cc1ccccc1)Cc1ccc(C(=O)O)c(C(=O)O)c1`, for which the Ki is 420 µM.

Take `O=C(O)CN(Cc1ccc(C(=O)O)c(C(=O)O)c1)c1cccc2ccccc12`: the Ki turned out to be 115 µM.

On to `O=C(O)CN(Cc1ccc(C(=O)O)c(C(=O)O)c1)c1ccc2ccccc2c1`, for which the Ki was 538 µM.

Consider `O=C(O)CN(CCN1CCOCC1)Cc1ccc(C(=O)O)c(C(=O)O)c1`, for which the Ki came out at 1080 µM.

Turning to `O=C(O)CN(Cc1ccc(C(=O)O)c(C(=O)O)c1)c1ccc(-c2ccccc2)cc1`, the Ki was 953 µM.

`O=CCN(CC(=O)O)Cc1ccc(C(=O)O)c(C(=O)O)c1`: the Ki stood at 1290 µM.

As for `O=C(O)CN(Cc1ccc(C(=O)O)c(C(=O)O)c1)Cc1ccccc1Br`, the Ki was determined as 114 µM.

`O=C(O)CN(Cc1cccc(Br)c1)Cc1ccc(C(=O)O)c(C(=O)O)c1`: the Ki came out at 269 µM.

As for `O=C(O)CN(Cc1ccc(Br)cc1)Cc1ccc(C(=O)O)c(C(=O)O)c1`, the Ki worked out at 1200 µM.

Take `Cc1ccccc1CN(CC(=O)O)Cc1ccc(C(=O)O)c(C(=O)O)c1`: the Ki was 1400 µM.

Turning to `Cc1cccc(CN(CC(=O)O)Cc2ccc(C(=O)O)c(C(=O)O)c2)c1`, the Ki is 1700 µM.

Turning to `Cc1ccc(CN(CC(=O)O)Cc2ccc(C(=O)O)c(C(=O)O)c2)cc1`, the Ki amounted to 4230 µM.

In the case of `O=C(O)CN(Cc1ccc(C(=O)O)c(C(=O)O)c1)Cc1ccccc1C(F)(F)F`, the Ki was found to be 390 µM.

For `O=C(O)CN(Cc1cccc(C(F)(F)F)c1)Cc1ccc(C(=O)O)c(C(=O)O)c1`, the Ki turned out to be 104 µM.

With `O=C(O)CN(Cc1ccc(C(F)(F)F)cc1)Cc1ccc(C(=O)O)c(C(=O)O)c1`, the Ki is 791 µM.

Consider `O=C(O)CN(Cc1ccc(C(=O)O)c(C(=O)O)c1)Cc1ccccc1OC(F)(F)F`, for which the Ki is 464 µM.

In the case of `O=C(O)CN(Cc1cccc(OC(F)(F)F)c1)Cc1ccc(C(=O)O)c(C(=O)O)c1`, the Ki stood at 246 µM.

Consider `O=C(O)CN(Cc1ccc(OC(F)(F)F)cc1)Cc1ccc(C(=O)O)c(C(=O)O)c1`, for which the Ki was determined as 749 µM.

As to `O=C(O)CN(Cc1ccc(OC(F)F)cc1)Cc1ccc(C(=O)O)c(C(=O)O)c1`, the Ki came out at 489 µM.

On to `O=C(O)CN(Cc1ccc(C(=O)O)cc1)Cc1ccc(C(=O)O)c(C(=O)O)c1`, for which the Ki is 104 µM.

Consider `NC(=O)c1ccc(CN(CC(=O)O)Cc2ccc(C(=O)O)c(C(=O)O)c2)cc1`, for which the Ki came out at 1880 µM.

Take `CC(C)(C)c1ccc(CN(CC(=O)O)Cc2ccc(C(=O)O)c(C(=O)O)c2)cc1`: the Ki was 687 µM.

Regarding `O=C(O)CN(Cc1ccc(C(F)(F)C(F)(F)C(F)(F)F)cc1)Cc1ccc(C(=O)O)c(C(=O)O)c1`, the Ki was 426 µM.

Consider `O=C(O)CCN(Cc1ccc(Br)cc1)Cc1ccc(C(=O)O)c(C(=O)O)c1`, for which the Ki amounted to 370 µM.

For `O=C(O)CCN(Cc1ccc(C(F)(F)F)cc1)Cc1ccc(C(=O)O)c(C(=O)O)c1`, the Ki was found to be 186 µM.

Take `CCCC(=O)N[C@@H](CCC(=O)O)C(=O)O`: the Ki worked out at 270 µM.

Turning to `O=C(O)C[C@H](NC(=O)CCCc1ccccc1)C(=O)O`, the Ki was 200 µM.

As to `O=C(O)CCN(Cc1ccc(C(=O)O)c(C(=O)O)c1)Cc1ccc(C(=O)O)cc1-c1ccccc1`, the Ki amounted to 47.4 µM.

As to `O=C(O)CCN(Cc1ccc(C(=O)O)c(C(=O)O)c1)Cc1ccc(C(=O)O)cc1C(F)(F)F`, the Ki is 17 µM.

For the compound `CC(=O)c1ccc(CN(CC(=O)O)Cc2ccc(C(=O)O)c(C(=O)O)c2)cc1`, the Ki amounted to 2540 µM.

As to `O=C(O)CC[C@H](NC(=O)CCc1ccccc1)C(=O)O`, the Ki was determined as 38 µM.

With `O=C(O)C[C@H](NCCCCc1ccccc1)C(=O)O`, the Ki turned out to be 100 µM.

Take `O=C(O)CCN(Cc1ccc(C(=O)O)c(C(=O)O)c1)Cc1c(Cl)cc(C(=O)O)cc1Cl` [listing 1 of 2 here]: the Ki turned out to be 0.6 µM.

On to `O=C(O)C[C@H](NC(=O)CCc1ccccc1C(F)(F)F)C(=O)O`, for which the Ki came to 100 µM.

On to `O=C(O)CC[C@H](NC(=O)CCCc1ccccc1)C(=O)O`, for which the Ki was 610 µM.

Take `O=C(O)CCN(Cc1ccc(C(=O)O)c(C(=O)O)c1)Cc1ccccc1Br`: the Ki came out at 173 µM.

With `O=C(O)CCC[C@H](NC(=O)Cc1ccccc1)C(=O)O`, the Ki stood at 1160 µM.

As to `O=C(O)CCN(Cc1ccc(C(=O)O)c(C(=O)O)c1)c1cccc2ccccc12`, the Ki stood at 34 µM.

For `O=C(O)C[C@H](NC(=O)c1ccc2ccccc2c1)C(=O)O`, the Ki amounted to 390 µM.

As to `O=C(CCc1ccccc1)NC(C(=O)O)C(=O)O`, the Ki was determined as 1400 µM.

In the case of `O=C(O)C[C@H](NCCCc1ccccc1)C(=O)O`, the Ki was 120 µM.

For the compound `O=C(O)C[C@H](NC(=O)CCc1cccc(C(F)(F)F)c1)C(=O)O`, the Ki is 1220 µM.

For `O=C(O)CCC[C@H](NC(=O)c1ccccc1)C(=O)O`, the Ki was found to be 1600 µM.

Take `O=C(O)CCN(Cc1ccc(C(=O)O)c(C(=O)O)c1)Cc1ccc(C(=O)O)cc1Br`: the Ki stood at 2.01 µM.

With `O=C(O)CCN(Cc1ccc(C(=O)O)c(C(=O)O)c1)Cc1ccc(C(=O)O)cc1F`, the Ki worked out at 4.06 µM.

With `O=C(O)CC[C@H](NC(=O)Cc1ccccc1)C(=O)O`, the Ki was 250 µM.

For the compound `COc1ccc(CCC(=O)N[C@@H](CC(=O)O)C(=O)O)cc1`, the inhibition constant (Ki) is 1500 µM.

Take `O=C(O)C[C@H](NC(=O)CBr)C(=O)O`: the Ki is above 2000 µM.

On to `O=C(O)C[C@H](NC(=O)CCc1ccc(O)c(O)c1)C(=O)O`, for which the Ki was found to be 1560 µM.

For `O=C(O)CCC[C@H](NC(=O)CCc1ccccc1)C(=O)O`, the Ki was determined as 2900 µM.

Regarding `O=C(O)CCN(Cc1ccc(C(=O)O)c(C(=O)O)c1)Cc1ccc(C(=O)O)cc1-c1cccc2ccccc12`, the Ki stood at 187 µM.

Take `O=C(O)CCN(Cc1ccc(C(=O)O)cc1)Cc1ccc(C(=O)O)c(C(=O)O)c1`: the Ki was determined as 29 µM.

Consider `CC(C)(C)C(=O)N[C@@H](CCCC(=O)O)C(=O)O`, for which the Ki amounted to 760 µM.

Take `Cc1cccc(CN(CCC(=O)O)Cc2ccc(C(=O)O)c(C(=O)O)c2)c1`: the Ki was determined as 563 µM.

For the compound `O=C(O)CCN(Cc1ccc(C(=O)O)c(C(=O)O)c1)Cc1ccccc1C(F)(F)F`, the Ki is 88 µM.

For `O=C(O)C[C@H](NC(=O)CCl)C(=O)O`, the Ki is 200 µM.

With `O=C(O)C[C@H](NC(=O)Cc1ccccc1)C(=O)O`, the Ki is 460 µM.

For `O=C(O)CCN(Cc1ccc(C(=O)O)c(C(=O)O)c1)Cc1ccc(C(=O)O)cc1Cl`, the Ki turned out to be 1.7 µM.

In the case of `CC(C)(C)C(=O)N[C@@H](CCC(=O)O)C(=O)O`, the Ki amounted to 280 µM.

As to `O=C(O)C[C@H](NCc1ccccc1)C(=O)O`, the inhibition constant Ki was 620 µM.

Take `Cc1ccc(CN(CCC(=O)O)Cc2ccc(C(=O)O)c(C(=O)O)c2)cc1`: the Ki came to 2750 µM.

As to `O=C(O)CCN(Cc1cccc(Br)c1)Cc1ccc(C(=O)O)c(C(=O)O)c1`, the Ki amounted to 101 µM.

On to `O=C(O)CCN(Cc1ccc(C(=O)O)c(C(=O)O)c1)c1ccc(-c2ccccc2)cc1`, for which the Ki turned out to be 550 µM.

With `O=C(O)C[C@H](NC(=O)CCc1ccccc1)C(=O)O`, the Ki was determined as 31 µM.

Consider `O=C(O)CCN(Cc1ccc(C(=O)O)c(C(=O)O)c1)Cc1c(Cl)cc(C(=O)O)cc1Cl` [listing 2 of 2 here], for which the Ki amounted to 0.61 µM.

Consider `O=C(O)C[C@H](NC(=O)CCc1ccc(-c2ccccc2)cc1)C(=O)O`, for which the Ki was found to be 210 µM.

On to `O=C(O)C[C@H](NC(=O)c1ccc(C(F)(F)F)cc1)C(=O)O`, for which the Ki came out at 380 µM.

Take `O=C(O)CCN(Cc1ccc(C(=O)O)c(C(=O)O)c1)Cc1c(Br)cc(C(=O)O)cc1Br`: the Ki worked out at 0.77 µM.

Turning to `Cc1ccccc1CN(CCC(=O)O)Cc1ccc(C(=O)O)c(C(=O)O)c1`, the Ki was determined as 724 µM.

With `Cc1ccccc1CCC(=O)N[C@@H](CC(=O)O)C(=O)O`, the Ki turned out to be 280 µM.

As to `O=C(O)CCN(Cc1cccc(C(F)(F)F)c1)Cc1ccc(C(=O)O)c(C(=O)O)c1`, the Ki turned out to be 37 µM.

In the case of `O=C(O)CCC[C@H](NC(=O)CCCc1ccccc1)C(=O)O`, the Ki was found to be 740 µM.

Take `O=C(O)C[C@H](NC(=O)c1ccccc1)C(=O)O`: the Ki is above 2000 µM.

Turning to `CCCC(=O)N[C@@H](CCCC(=O)O)C(=O)O`, the Ki is above 2000 µM.

As for `O=C(O)CCC[C@H](NC(=O)CCC(=O)O)C(=O)O`, the Ki is above 2000 µM.

In the case of `O=C(O)CCN(Cc1ccc(C(=O)O)c(C(=O)O)c1)Cc1ccc(C(=O)O)c(C(F)(F)F)c1`, the inhibitory constant (Ki) was 930 µM.

On to `O=C(O)/C=C(\Br)C(=O)O`, for which the inhibitory constant (Ki) came out at 367 µM.

Consider `O=C(O)C[C@H](NCCc1ccccc1)C(=O)O`, for which the Ki is 250 µM.

For the compound `CC(C)(C)c1ccc(CN(CCC(=O)O)Cc2ccc(C(=O)O)c(C(=O)O)c2)cc1`, the inhibition constant (Ki) came to 1660 µM.

`C[C@H](N)C(=O)N[C@@H](CC(=O)O)C(=O)O` (H-Ala-Asp-OH): the Ki turned out to be 1600 µM.

In general, Ki refers to a measure of affinity in units of concentration, obtained from inhibition or displacement.
